WT yeast gro inh: growth inhibition of WT strain, primary screen, mitochondrial fusion inhibitor project, WT and mutant strains, chemical genetic; inhibition, % at 10 µM; AID 1362, 2008; 2.1% of 190,000 active; mitochondrial fusion phenotypic screen; in the data active means inhibition above about 58%; tested in S. cerevisiae
Beta apoptosis: inhibitors of cytokine-induced beta cell apoptosis, primary screen, luminescence | INS-1E cytokine-induced death, ATP luminescence, 48 h; percent of positive-control rescue, neutral wells zero | protection from apoptosis, % (no concentration beside the values) | 0.8% of 300,000 active | AID 435005, 2010;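 active means Every replicate reaches about 75%, or at least half do and their mean reaches it too, limit read from the data; inconclusive means At least half of replicates reach the limit but their mean does not; inactive means Under half of replicates reach the limit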;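 further: 0% = cytokine-treated negative control wells and 100% = positive control rescue; higher means more ATP so stronger rescue from cytokine killing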
Efflux pump inh: inhibitors of Candida efflux pumps in yeast, primary screen, S. cerevisiae, Nile Red, multiplex; AID 485275, 2010; 0.44% of 330,000 active; S. cerevisiae Candida pump triplex; inhibition, % at 10 µM;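 active means plate passing quality check with inhibition over a set limit, or well fluorescence over plate mean plus 4 SD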;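 further: Nile Red retained in pooled yeast measured as flow cytometry median fluorescence; 0% = buffer negative control and 100% = Enniatin B positive control; higher means more Nile Red kept so more efflux inhibition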
CSC inhib: cancer stem cell viability inhibitors, primary screen, luminescence; cancer stem cell-like cells viability; inhibition, % at 7.5 µM; 1.1% of 300,000 active; in the data active means inhibition above about 75%; inconclusive means no clear call, values can overlap the other calls; tested in HMLE shEcad cells
T cruzi repl: inhibitors of intracellular T. cruzi growth, primary screen, luminescence, NIH3T3 host cells; 1.4% of 300,000 active; AID 1885, 2009; inhibition, % (concentration not given with the values); T. cruzi beta-gal in NIH3T3, 90 h;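 active means mean inhibition across valid replicates above about 55%, limit read from the data; inconclusive means mean below that limit but half or more replicates reach it; inactive means mean below it, under half of replicates reach it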;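 further: signal also drops with host cell toxicity which is not excluded here; 0% = plate median of DMSO wells and 100% = zero luminescence signal; higher percent means less beta-gal luminescence so fewer parasites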
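compound dosing = single 50 nL compound addition per well in DMSO | material = NIH/3T3 host cells with β-galactosidase reporter T. cruzi | input = 5,000 host fibroblasts per well | timing = ≥90 h infection period, 3 h prior cell attachment | read-out basis = percent inhibition of parasite-derived β-gal signal | detection = GalScreen β-gal luminescence, detergent lysis, 60 min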
SUMO Mot1 rescue: yeast Mot1-301 growth rescue at high temperature, primary screen, SUMOylation pathway inhibitor project, S. cerevisiae, ATP luminescence, 38.5C | growth rescue, % at 18.8 µM | S. cerevisiae Mot1-301 growth rescue; percent above DMSO median, 100 means doubled | 1% of 320,000 active | AID 2716, 2010;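 active means every valid replicate shows activation above 250% relative to neutral control wells; inactive means the rest, any valid replicate at or below 250%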;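 further: OY570 slx delta 5 strain wells were the positive control but not used for scaling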
Yeast cmpd fluor: compound fluorescence in yeast efflux pump counter-screen | fluorescence ratio to DMSO, % at 10 µM | shares compounds with Efflux pump inh | S. cerevisiae AD/pABC3, flow cytometry | AID 588517 | 4% of 1,700 active;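 active means fluorescence ratio to DMSO above its plate's cutoff, the plate mean ratio plus 5 SD, cut at about 210% in these data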;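 further: unstained yeast with no Nile Red so the signal is compound autofluorescence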
Mdr1 pump inh: inhibitors of Candida albicans Mdr1 efflux, confirmation, flow cytometry, singleplex, Cherry Pick1 set. shares compounds with Efflux pump inh. S. cerevisiae AD/CaMDR1, Nile Red efflux. inhibition, % at 10 µM. 1% of 1,700 active. AID 588518, 2011; in the data active means inhibition above about 26%;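 further: 0% = DMSO vehicle and 100% = reference inhibitor; higher means more Nile Red retained so more efflux inhibition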
CaCdr2 efflux inh: inhibitors of Candida albicans Cdr2 efflux pump, confirmation, S. cerevisiae AD/CaCDR2, flow cytometry, cherry pick 1, singleplex | shares compounds with Efflux pump inh | Nile Red retention | Nile Red retention ratio vs DMSO, % at 10 µM | AID 588520, 2011 | 4% of 1,700 active; in the data active means Nile Red retention ratio vs DMSO above about 190%;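 further: higher ratio means more blocking of Cdr2 efflux of the dye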
CaCdr1 efflux inh: inhibitors of Candida albicans Cdr1 efflux pump, confirmation, S. cerevisiae AD/CaCDR1, flow cytometry, cherry pick 1, singleplex; AID 588522, 2011; 1% of 1,700 active; Nile Red efflux; shares compounds with Efflux pump inh; inhibition, % at 10 µM;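 active means inhibition above the screen-wide mean plus twice its standard deviation, cut at about 32% in these data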
* hit, by the source's call; ? = inconclusive; · = not tested or not shown. In the library only some 4.8% were active in any assay of this set; here they are far more common.

SMILES | WT yeast gro inh | Beta apoptosis | Efflux pump inh | CSC inhib | T cruzi repl | SUMO Mot1 rescue | Yeast cmpd fluor | Mdr1 pump inh | CaCdr2 efflux inh | CaCdr1 efflux inh
CCC1=C(OC(=O)N(CC)CC)N2C(=O)OC(=NCCc3c[nH]c4ccccc34)[C@]2(Cc2ccccc2)[C@H]2C1=CC[C@H]1C(=O)N(c3ccccc3)C(=O)[C@H]12 | · | 12 | 0 | -5 | -24 | 23 | · | · | · | ·
O=C(c1cccs1)c1no[n+]([O-])c1C(=O)c1cccs1 | 7 | 47 | 0.9* | -8 | 62* | 15 | 107 | 2 | 287* | 0
COCCCn1c(=O)c2ccccc2n(Cc2ccc(C)cc2)c1=O | · | · | 0 | -19 | 4 | 42 | · | · | · | ·
O=C(CSc1nnc(-c2ccccc2O)n1Cc1ccccc1)NNC(=O)c1ccccc1O | 10 | -2 | 29* | 133* | 1 | -13 | 91 | 0 | 97 | 0
COC(=O)c1ccc(CNC(=O)COC(=O)CCC2CCCC2)cc1 | -3 | 0 | 17* | -15 | -17 | 19 | 115 | 0 | 114 | 0
CCc1ccc(CN(C)C(=O)c2cc(COc3ccc(-n4cncn4)cc3)on2)cc1 | · | 6 | 0 | -6 | 33 | -8 | · | · | · | ·
COc1ccc(-c2csc(Nc3ncccc3C)n2)cc1OC | 6 | 0 | 0 | -2 | 15 | -4 | · | · | · | ·
CCCN1CCN(C(=S)Nc2ccccc2C(F)(F)F)CC1 | -15 | 25 | 0 | -3 | -1 | 1 | · | · | · | ·
CCC1CCCCN1CCCNC(=O)CN1C(=O)COc2ccc(S(=O)(=O)N3CCOCC3)cc21 (stereo not given) | · | -5 | 43* | -8 | -6 | 7 | 103 | 0 | 94 | 0
CCCCc1nnc2c(N(C)S(=O)(=O)c3ccc(C)cc3)nc3ccccc3n12 | · | 12 | 0.8* | 4 | 35 | -17 | 105 | 0 | 102 | 0
Cc1c(C(=O)Nc2ccc(Cl)cc2)c2ccccn2c1C(=O)c1ccc(F)cc1 | 16 | 11 | 0 | -5 | 4 | 20 | · | · | · | ·
CN1CCN(C(=O)/C(=C\c2cccs2)NC(=O)c2ccco2)CC1 | -8 | -8 | 9.7* | -19 | -13 | 8 | 102 | 0 | 104 | 0
COc1ccc(N2C(=O)CC(NNC(=O)c3ccco3)C2=O)cc1 (stereo not given) | 13 | 0 | 2.1* | 0 | -10 | -5 | 105 | 0 | 110 | 0
OCC[C@@H]1C[C@@H](O)[C@H](O)[C@]2(CCc3ccccc3O2)O1 | · | 0 | 0 | -3 | -4 | 1 | · | · | · | ·
CC(CCc1ccccc1)NC(=O)c1ccc(NC(=O)c2cccc(Br)c2)cc1 (stereo not given) | 7 | 8 | 6.5* | -2 | 70* | -9 | 99 | 0 | 127 | 0
O=C(Cn1cncn1)N/N=C/c1ccc(Cl)cc1 | -4 | 3 | 9.7* | -22 | -9 | 14 | 95 | 0 | 91 | 0
COc1ccc(CC(=O)Nc2c3c(nn2C(C)(C)C)CS(=O)C3)cc1 (stereo not given) | 2 | -5 | 1.8* | 3 | -3 | -10 | 114 | 0 | 100 | 0
Cc1cccc(NC(=O)/C(C#N)=C/c2cn(CC(=O)NCc3ccco3)c3ccccc23)c1C | -6 | -4 | 11* | 9 | -4 | 6 | 106 | 0 | 116 | 0
Cc1cccc(NC(=O)N2C3CCCC2CC(NC(=O)C(C)(C)C)C3)c1 (stereo not given) | · | 1 | 0 | 1 | -18 | -2 | · | · | · | ·
C/C(N)=C(/C#N)C(=O)COC(=O)c1ccccc1Oc1ccccc1 | 1 | -6 | 0 | · | -8 | -7 | · | · | · | ·
COc1ccc(C(=O)NNC(=O)CSc2nnc(C)n2CC2CCCO2)cc1 (stereo not given) | -2 | -4 | 0 | 18 | -7 | -7 | · | · | · | ·
COCCCn1c(SCC(=O)NC2CCCCC2)nnc1-c1ccncc1 | -31 | -7 | 0 | -18 | -14 | 14 | · | · | · | ·
CCOC(=O)C1(Cc2ccccc2)CCN(Cc2cccn2-c2cccnc2)CC1 | 3 | 5 | 0 | -5 | 10 | -10 | · | · | · | ·
COCCn1c(=S)[nH]c2sc3c(c2c1=O)CCCC3 | · | -5 | 1.1* | 7 | -52 | 72 | 87 | 0 | 89 | 0
O=c1c2ccccc2nc(N/N=C/c2ccc(O)cc2)n1O | 1 | -1 | 0 | -13 | -12 | 3 | · | · | · | ·
SMILES | WT yeast gro inh | Beta apoptosis | Efflux pump inh | CSC inhib | T cruzi repl | SUMO Mot1 rescue | Yeast cmpd fluor | Mdr1 pump inh | CaCdr2 efflux inh | CaCdr1 efflux inh
COC(=O)C1=C(C)N=c2s/c(=C/c3ccoc3)c(=O)n2C1c1ccccc1 (stereo not given) | -3 | 4 | 0.5* | 12 | 16 | -28 | 140 | 0 | 121 | 0
COc1ccc2nc(NC(=O)c3ccoc3C)sc2c1 | 57 | 43 | 7.5* | 70 | 12 | -61 | 120 | 0 | 120 | 0
CCCSc1nnc(NC(=O)Nc2ccccc2)s1 | 0 | 32 | 15* | 41 | 11 | 13 | 113 | 0 | 117 | 0
CCOC(=O)c1c(CN2CCN(CC#N)CC2)n(C)c2cc(Br)c(OC)cc12 | · | -3 | 1 | 10 | 1 | 67 | · | · | · | ·
O=C(Nc1ccccc1C(=O)Nc1ccccn1)c1cc(F)c(F)cc1Cl | · | · | 0 | · | -2 | -15 | · | · | · | ·
NC(=O)C1CCN(Cc2nc3cc(Cl)ccc3c(=O)[nH]2)CC1 | -1 | 3 | 0 | 44 | 1 | 11 | · | · | · | ·
Cc1ccccc1OCC(=O)Nc1nnc(-c2ccncc2)s1 | · | 1 | 0 | -3 | -19 | 4 | 101 | 0 | 114 | 0
COc1ccc(COn2nnc3ccc(S(=O)(=O)N4CCOCC4)cc32)cc1F | · | 1 | 0 | -8 | -13 | -10 | · | · | · | ·
O=C(COC(=O)CSc1ccc2ccccc2c1)NC1CCCC1 | -12 | 0 | 25* | -10 | -8 | -9 | 115 | 0 | 108 | 0
Cc1cccnc1NC(=S)NC(=O)c1oc2ccccc2c1C | · | 1 | 0 | -13 | -4 | 240 | · | · | · | ·
Cc1cc(OCC(=O)NNC(=S)NCC2CCCO2)cc(C)c1Cl (stereo not given) | · | 1 | 0 | -23 | 3 | 9 | · | · | · | ·
Cc1cc(C)c(C)c(S(=O)(=O)NC(C)C(=O)O)c1C (stereo not given) | · | -3 | 0 | -8 | -15 | · | · | · | · | ·

Screens (PubChem)
